Most compounds without a hit are left out; they make up all but 3.8% or so of the library.
KCNK9 inh = inhibitors of human KCNK9 two-pore domain potassium channel; AID 488922; B-score at 10 µM; Q9NPC2; 310,000 compounds, 1.2% hits; HEK293 KCNK9, FluxOR thallium flux fluorescence; active compounds read low;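 active = ratio B-score over 3 SD below the library mean, with starting fluorescence within 5 SD of its mean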;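 note: negative B-score means less thallium flux so channel inhibition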
KCNQ1 block = human KCNQ1 channel inhibition. B-score at 10 µM. AID 2642. CHO-K1 KCNQ1, FluxOR thallium flux fluorescence; active compounds read high. 310,000 compounds, 1.3% hits;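 active = compounds whose thallium flux B-score, printed positive for inhibition, exceeds three library SD while starting fluorescence stays within three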;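 note: channel opened by potassium depolarization with thallium stimulus after 20 min compound exposure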
KCNK3 block = human KCNK3 channel inhibition, primary screen | AID 602410 | CHO-KCNK3 thallium flux, FluxOR fluorescence; active compounds read low | B-score at 10 µM | 340,000 compounds, 0.84% hits;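 active = B-score under library mean minus 4 SD, starting fluorescence ratio at most library mean plus 5 SD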;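 note: more negative B-score means stronger inhibition of thallium flux through KCNK3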
Target sequence (O14649 whole entry, looked up): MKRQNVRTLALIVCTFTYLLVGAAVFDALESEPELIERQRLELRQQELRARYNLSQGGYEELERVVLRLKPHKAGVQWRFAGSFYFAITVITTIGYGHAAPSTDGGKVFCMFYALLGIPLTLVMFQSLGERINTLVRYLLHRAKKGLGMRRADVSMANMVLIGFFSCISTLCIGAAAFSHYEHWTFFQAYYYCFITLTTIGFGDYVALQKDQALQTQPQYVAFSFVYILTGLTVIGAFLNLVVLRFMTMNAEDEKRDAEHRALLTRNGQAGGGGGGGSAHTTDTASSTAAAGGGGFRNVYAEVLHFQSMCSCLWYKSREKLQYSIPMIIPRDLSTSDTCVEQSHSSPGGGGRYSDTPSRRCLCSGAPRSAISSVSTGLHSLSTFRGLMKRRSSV
KCNQ1 pot = potentiators or activators of human KCNQ1 potassium channel. P51787. CHO-K1 KCNQ1, thallium flux FluxOR fluorescence; active compounds read high. B-score at 10 µM. 310,000 compounds, 0.35% hits;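 active = fluorescence ratio B-score, a plate-corrected score, at least three library SD, with initial intensity B-score within 5 SD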
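Medium – assay buffer, equal DMSO in all wells · Material – CHO-K1 cell line with stable KCNQ1 potassium channel expression · Signal – kinetic FluxOR thallium fluorescence, 10-s 1-Hz baseline, 110-s post-stimulus read · Compound – single concentration per compound, DMSO matched to controls · Schedule – 37 °C overnight plating, 90-min dark dye load, 20-min compound pretreatment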
hERG rescue = shields human hERG channel from block by proarrhythmic agents; CHO-hERG, FluxOR thallium flux, dofetilide IC70 present; Q12809; 310,000 compounds, 0.51% hits; activation (rescue from dofetilide block), less the hit threshold, % at 10 µM;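 active = activation above the mean of controls blocked by dofetilide plus 5 SD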;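 note: thallium influx through hERG after potassium depolarization seen as dye fluorescence rise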
Kir21 block = Kir2.1 (mouse) channel inhibition | HEK293-Kir2.1, FluxOR thallium flux fluorescence; active compounds read low | AID 1672 | B-score at 10 µM | P35561 | 310,000 compounds, 0.85% hits;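 active = fluorescence ratio B-score at or below minus 3 SD of library scores, with starting-brightness B-score within 2 SD, cut at about -4.2 in these data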;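 note: channel flux triggered by added potassium and thallium sulfate stimulus; B-score of peak minus minimum fluorescence over baseline after thallium stimulus; more negative B-score means stronger Kir2.1 block with less thallium influx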
KCNK9 inh conf = confirmation of human KCNK9 potassium channel inhibitors; shares compounds with KCNK9 inh; HEK293 KCNK9 cells, FluxOR thallium flux fluorescence; inhibition, % at 10 µM; 4,900 compounds, 43% hits; AID 492992;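 active = thallium signal inhibited by more than 5 SD of the compound-free buffer control wells, on both duplicate plates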
Kir21 sel = mouse Kir2.1 off-target activity of KCNK9 modulators | shares compounds with KCNK9 inh | Kir2.1 cells, FluxOR thallium flux fluorescence | inhibition, % at 10 µM | 4,900 compounds, 4% hits | AID 492993;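 active = thallium signal drop more than 5 SD beyond the mean of the no-compound control wells, seen in both duplicate plates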;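 note: signal is fluorescence rise after thallium addition divided by baseline fluorescence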
KCNK9 uninduced = second counter-screen for KCNK9 modulators: effect in non-induced cells; shares compounds with KCNK9 inh; non-induced KCNK9-HEK293, FluxOR thallium flux; inhibition, % at 10 µM; 4,900 compounds, 40% hits; AID 492997;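 active = thallium signal drop beyond 5 SD of the untreated control mean, on both duplicate plates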
Numbers stand for hits; 0 = inactive; - = no result given.

SMILES	KCNK9 inh	KCNQ1 block	KCNK3 block	KCNQ1 pot	hERG rescue	Kir21 block	KCNK9 inh conf	Kir21 sel	KCNK9 uninduced
CC(NS(=O)(=O)c1cc(C(F)(F)F)ccc1Cl)C(=O)N(C)C1CCN(C)CC1 (stereo not drawn)	-	-	0	-	-	-	-	-	-
CC1CC(C)CN(S(=O)(=O)c2ccc(C(=O)Nc3sccc3C(N)=O)cc2)C1 (stereo not drawn)	0	0	0	0	0	0	-	-	-
CN(Cc1ccccc1)C(NC(=O)c1ccco1)C(Cl)(Cl)Cl (stereo not drawn)	0	0	0	0	0	0	-	-	-
CCN(CC)C(=O)c1oc2ccc(S(=O)(=O)N3CC(C)CC(C)C3)cc2c1C (stereo not drawn)	0	0	0	0	0	0	0	0	0
COC(=O)c1sccc1NC(=S)N1CCN(c2ccccc2)CC1	0	0	0	0	0	0	-	-	-
CN(C/C=C/C#CC(C)(C)C)Cc1cccc2ccccc12	0	0	0	0	0	0	0	0	0
O=C(COc1ccc(Br)cc1Br)NNC(=O)c1cccs1	0	0	0	0	0	0	-	-	-
COc1ccc(NC(=O)c2sc3ncn(CC(=O)N4CCCCC4)c(=O)c3c2C)cc1OC	0	0	0	0	0	0	-	-	-
O=C(CCCOc1ccc(Cl)cc1Cl)N1CCc2ccccc2C1	0	0	0	0	0	0	0	0	0
CC(=O)Nc1ccccc1N(C)S(=O)(=O)c1ccc(C)cc1	-8.3	0	0	0	0	0	0	0	0
Cc1c(NC(=O)CSc2nc(N)cc(N)n2)c(=O)n(-c2ccccc2)n1C	-	-	0	-	-	-	-	-	-
O=C(COc1ccc(Cl)cc1Cl)N1CCCN(C(=O)COc2ccc(Cl)cc2Cl)CC1	-11	0	0	0	0	0	36%	0	0
Cc1ccc(C)c(C(=O)COC(=O)c2cc([N+](=O)[O-])ccc2NCCO)c1	-8.2	0	0	11	0	0	59%	0	0
C=CCc1ccc(OCCCOc2ccc(C)c(C)c2)c(OC)c1	0	0	0	0	0	0	0	0	0
O=C(c1ccc2c3c(cccc13)CC2)C1CCCN(Cc2cccnc2)C1 (stereo not drawn)	0	0	0	0	0	0	0	0	0
C=CCOC(=O)C1=C(C)OC(N)=C(C#N)C1c1c(C)nn(-c2ccccc2)c1Cl (stereo not drawn)	-8.4	0	-10	0	0	0	50%	0	34%
Cc1cccc2sc(NNC(=O)c3ccc(S(=O)(=O)N4CC(C)CC(C)C4)cc3)nc12 (stereo not drawn)	0	6	0	0	0	0	0	0	0
Cc1ccc(C)c(OCC(=O)Nc2ccc(C(=O)O)cc2NC(=O)COc2cc(C)ccc2C)c1	0	0	0	0	0	0	0	0	0
CCCCCCC(C)NC(=S)Nc1cc(S(=O)(=O)N(C)C)ccc1C (stereo not drawn)	0	0	0	0	0	0	-	-	-
CC(C)c1c(Cl)c(O)c(-c2ccccc2)c(=O)n1-c1ccc(F)cc1	0	0	0	0	0	0	-	-	-
CCc1cc(C(=O)N(CC)CC(=O)Nc2ccc(OC)cc2)sc1C	-	-	0	-	-	-	-	-	-
O=C(Nc1cccc(F)c1)C1CCN(C(=O)c2ccc(Br)cc2)CC1	0	0	0	0	0	0	0	0	0
O=C(NCCNc1ccc([N+](=O)[O-])cc1C(F)(F)F)c1ccccc1	0	0	0	0	0	0	0	0	0
Cc1cccc(N2CCN(C(=O)CCC(=O)N3CC(C)Oc4ccccc43)CC2)c1C (stereo not drawn)	0	0	0	0	0	0	0	0	0
CC(C)c1ccc(C(=O)N(c2ccccn2)C(C)c2ccco2)cc1 (stereo not drawn)	0	0	0	0	0	0	-	-	-
SMILES	KCNK9 inh	KCNQ1 block	KCNK3 block	KCNQ1 pot	hERG rescue	Kir21 block	KCNK9 inh conf	Kir21 sel	KCNK9 uninduced
CCOc1ccccc1N/C=C(\C#N)c1nc2ccccc2n1C	-11	0	0	0	0	0	0	0	0
O=C(Nc1ccccc1)C1=C[C@H](c2csc3ccccc23)C[C@H](OCc2ccc(CO)cc2)O1	-9.1	0	0	0	0	0	46%	0	36%
N#CCC(=O)N/N=C/c1cn(Cc2ccccc2C#N)c2ccccc12	0	0	0	0	0	0	-	-	-
COc1cc(C2C(C#N)=C(N)Oc3cc(N(C)C)ccc32)cc2c1OCO2 (stereo not drawn)	-8.6	0	0	0	0	0	34%	0	54%
CC(C(=O)N1CCCc2ccccc21)N1CCN(S(=O)(=O)c2ccccc2F)CC1 (stereo not drawn)	0	0	0	0	0	0	0	0	0
COCc1c(C(=O)NC(C)c2ccc(S(N)(=O)=O)cc2)oc2ccccc12 (stereo not drawn)	0	0	0	0	0	0	-	-	-
CCOc1cccc(CN2CCN(c3cccc(C(F)(F)F)c3)CC2)c1O	0	0	0	0	0	0	0	0	0
O=C(NCCN1C(=O)S/C(=C\c2cccs2)C1=O)c1ccc(=O)[nH]c1	0	0	-	0	0	0	-	-	-
CCCCN(Cc1ccccc1)S(=O)(=O)c1cc(Br)cc2c1N(C(C)=O)C(C)C2 (stereo not drawn)	-15.5	0	0	0	0	0	0	0	54.0%
O=C(Cc1ccc(Br)cc1)NCCc1ccc(F)cc1	0	0	0	0	0	0	-	-	-
O=C(c1cnn2c(C(F)(F)F)cc(-c3ccccc3)nc12)N1CCCCC1c1cccnc1 (stereo not drawn)	0	0	0	0	0	0	-	-	-
Cc1c(C(C)(C)C)s/c(=N/S(=O)(=O)c2ccccc2)n1C	0	0	0	0	0	0	-	-	-
Cc1c(CCOC(=O)C23CC4(C)CC(C)(CC(C)(C4)C2)C3)sc[n+]1CC(=O)c1ccccc1	0	0	0	0	0	0	-	-	-
O=C(COc1ccc(Cl)cc1Cl)OCC(=O)N1CCCc2ccccc21	0	0	0	0	0	0	-	-	-
COc1cccc(Cn2cnc3c(NS(=O)(=O)c4cc(Cl)ccc4Cl)c(C)c(C)cc32)c1	-15.5	0	-9.48	0	0	0	64.0%	0	0
c1ccc(-c2nc(NCc3cccnc3)c3oc4ccccc4c3n2)cc1	-10	0	0	0	7.9	0	38%	0	32%
O=C(Nc1cccc2ccccc12)c1cn(-c2ccccc2)nc1-c1cccs1	-9.97	0	-9.52	0	0	0	49.5%	0	24.5%
Cc1cc(C)c(C)c(S(=O)(=O)N2CCC(C(=O)NCCCN3CCCC3=O)CC2)c1C	-	-	0	-	-	-	-	-	-
COc1ccc(OC)c(CNC(=O)C2CCC(=O)N2C(C)C)c1 (stereo not drawn)	0	0	0	0	0	0	-	-	-
COCCOC(=O)C1=C(C)NC(C)=C(C(=O)OCCOC)C1/C=C/c1ccccc1OC	0	0	0	0	0	0	0	0	0
COc1ccc(OCC(=O)Nc2ccc3c(c2)nc(CCN2CCN(C)CC2)n3C)cc1	0	0	0	0	0	0	-	-	-
Cc1c(C(=O)NCCSCc2c(F)cccc2Cl)cnn1-c1ccc(Cl)cc1	0	0	0	0	0	0	0	0	0
COc1cc(/C=N/NC(=O)Nc2ccccc2)ccc1OC(C)=O	0	0	0	0	0	0	-	-	-
CCOC(=O)NC1(C(F)(F)F)NC(=O)N(c2ccc(F)cc2)C1=O (stereo not drawn)	0	0	0	0	0	0	-	-	-
